Screening results: PubChem, several laboratories
PfM18AAP inh: blocks P. falciparum M18 aspartyl aminopeptidase. recombinant PfM18AAP, H-Glu-NHMec fluorogenic cleavage. inhibition, % at 7.35 µM. 290,000 compounds, 1.2% hits;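 active = inhibition above the campaign mean inhibition over all tested compounds plus 3 SD, cut at about 28% in these data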;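 note: 0% = plate median of test compound wells and 100% = 2 mM ZnCl2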
UCH37 DUB inh: human UCH37 deubiquitinating enzyme inhibition; inhibition, % (no concentration beside the values); Q9Y5K5; purified proteasome/UCH37, Ub-AMC cleavage fluorescence; 330,000 compounds, 0.33% hits;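 active = mean inhibition over replicate wells above about 20%, limit read from the data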;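 note: 0% = compound-free wells with enzyme and 100% = wells lacking proteasome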
Target sequence (Q9Y5K5 whole entry, looked up): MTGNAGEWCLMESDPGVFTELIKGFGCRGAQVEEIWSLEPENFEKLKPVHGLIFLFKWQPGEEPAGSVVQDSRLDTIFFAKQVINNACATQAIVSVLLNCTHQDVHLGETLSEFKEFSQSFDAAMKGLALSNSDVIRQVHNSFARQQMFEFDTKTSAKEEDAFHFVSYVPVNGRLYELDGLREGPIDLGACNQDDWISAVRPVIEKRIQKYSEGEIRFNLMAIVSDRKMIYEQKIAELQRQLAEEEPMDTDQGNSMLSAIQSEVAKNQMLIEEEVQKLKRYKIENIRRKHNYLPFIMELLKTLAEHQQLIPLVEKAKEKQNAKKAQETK
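Assay system: Proteasome-bound UCH37. Buffer or medium: pH 7.4 Tris-HCl (50 mM) with ovalbumin, ATP-MgCl2, DTT. Incubation: 30 min preincubation with enzyme, 25 min cleavage at room temperature. Measured by: fluorescence, ex 355 nm, em 460 nm. Read-out basis: percent inhibition. Control set: wells without proteasome as full block, compound-free enzyme plus substrate as uninhibited.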
FAS TE block: inhibitors of human fatty acid synthase thioesterase domain; 360,000 compounds, 0.67% hits; recombinant FAS-TE, OMFH fluorogenic substrate, fluorescence endpoint; P49327; inhibition, % at 15 µM;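 active = compounds whose normalised, plate-corrected inhibition of enzyme fluorescence in the single-dose primary screen is 50% or more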;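 note: 0% = DMSO with enzyme and 100% = substrate without enzyme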
ALR inh: human ALR oxidase inhibition via reduced H2O2 | inhibition, % (test concentration not listed) | purified ALR, DTT oxidation, H2O2 HRP-luminol luminescence | 290,000 compounds, 3.8% hits;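 active = mean replicate inhibition above about 79%, with every replicate also reaching it, limit read from the data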
HDAC3 inh: human HDAC3 inhibition; inhibition, % at 8.3 µM; AID 2718; recombinant HDAC3, fluorogenic peptide/trypsin coupled, fluorescence; 320,000 compounds, 0.15% hits; in the data active = inhibition above about 26%, passing the limit was not always enough
Rtt109 Vps75: inhibitors of Candida albicans Rtt109/Vps75 histone acetyltransferase | purified Rtt109/Vps75, ThioGlo CoA-SH fluorescence, 4 h | Q5AAJ8 | inhibition, % at 34.9 µM | 330,000 compounds, 0.16% hits;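 active = inhibition of at least 50% in every replicate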
Starred values were filed as active, the others as inactive. Only some compounds are listed: those with a hit (about 4.6% of all), similar ones and a draw of the others.

COc1ccc(OCC(=O)NN=C/C=C/c2ccccc2)cc1 was read as UCH37 DUB inh 1.
`CN(C(=O)COC(=O)c1ccccc1Nc1ccccc1)C1CCS(=O)(=O)C1` (centres undefined) gave PfM18AAP inh -7, UCH37 DUB inh -2, FAS TE block 5, ALR inh 99*, HDAC3 inh -4 and Rtt109 Vps75 -4.
Screening CC1CCN(Cc2c(C(=O)NN=Cc3ccc(C(C)C)cc3)nnn2-c2nonc2N)CC1 returned UCH37 DUB inh 1.
Screening Cc1nnsc1C(=O)NNc1c(Cl)cccc1Cl returned PfM18AAP inh 8, UCH37 DUB inh 1, FAS TE block -3, ALR inh 98*, HDAC3 inh 10 and Rtt109 Vps75 0.
CCOC(=O)c1ccc(CC(=O)c2oc3cc(O)ccc3c2C)o1 was read as PfM18AAP inh 16, UCH37 DUB inh -25, FAS TE block 0, ALR inh 90*, HDAC3 inh 1 and Rtt109 Vps75 12.
For CC(=O)OCC(=O)Nc1ccc(SC(F)F)cc1 the results were PfM18AAP inh -15, UCH37 DUB inh 0, FAS TE block -6, ALR inh 99*, HDAC3 inh -6 and Rtt109 Vps75 2.
Screening CC(=NNC(=S)Nc1ccccc1)C1Cc2ccccc2C(=O)O1 (centres undefined) returned UCH37 DUB inh 4.
For CC1C(C#N)=C(SCC(N)=O)NC2=C1C(=O)CC(C)(C)C2 (centres undefined) the results were PfM18AAP inh 13, UCH37 DUB inh -21, FAS TE block 17, ALR inh 46, HDAC3 inh 2 and Rtt109 Vps75 0.
Screening CCOc1ccc(NC(=O)CSC2=NCCN2)cc1 returned PfM18AAP inh 20, UCH37 DUB inh 5, FAS TE block -13, ALR inh 99*, HDAC3 inh -2 and Rtt109 Vps75 2.
For COc1cc(OC)cc(C(=O)NC(=S)NNC(=O)Cc2cccs2)c1 the results were PfM18AAP inh 24, UCH37 DUB inh 1, FAS TE block -10, ALR inh 99*, HDAC3 inh 2 and Rtt109 Vps75 1.
Screening CCn1c2ccccc2c2cc(NC(=O)CSc3nnc(C4CC4)n3Cc3ccco3)ccc21 returned PfM18AAP inh -44, UCH37 DUB inh -2, FAS TE block 5, ALR inh 98*, HDAC3 inh -1 and Rtt109 Vps75 1.
`COC1=C(Nc2ccc(O)cc2)C(=O)c2ccccc2C1=O` gave PfM18AAP inh -12, UCH37 DUB inh 10, FAS TE block -6, ALR inh 99*, HDAC3 inh 10 and Rtt109 Vps75 4.
Screening COc1ccc(-c2n[nH]c(=S)n2-c2ccc(C)cc2)cc1OC returned PfM18AAP inh -5, UCH37 DUB inh 1, FAS TE block 0, ALR inh 89*, HDAC3 inh -3 and Rtt109 Vps75 -1.
For CCN(CC)c1ccc(NC(=O)c2cccc(F)c2)c(C)c1 the results were PfM18AAP inh 14, UCH37 DUB inh 4, FAS TE block 1, ALR inh 99*, HDAC3 inh 0 and Rtt109 Vps75 0.
Screening Clc1ccccc1-c1ncnc2ccc(Br)cc12 returned PfM18AAP inh 0, UCH37 DUB inh 1, FAS TE block -1, ALR inh -1, HDAC3 inh 0 and Rtt109 Vps75 1.
For CCC(=O)N(Cc1cc(=O)[nH]c2ccccc12)c1ccccc1 the results were PfM18AAP inh 5, UCH37 DUB inh 1, FAS TE block -1, ALR inh -15, HDAC3 inh 11 and Rtt109 Vps75 -7.
`CC1Cc2nc(SCC(=O)Nc3nccs3)n(C)c(=O)c2S1` (centres undefined) gave PfM18AAP inh 1, UCH37 DUB inh 12, FAS TE block 1, ALR inh 98*, HDAC3 inh inconclusive and Rtt109 Vps75 -6.
For CCCC=NNC(=O)c1[nH]c2c([N+](=O)[O-])cccc2c1C the results were UCH37 DUB inh 2.
For Cc1nn(Cc2ccc(C(=O)NN)cc2)c(C)c1Cl the results were PfM18AAP inh 2, UCH37 DUB inh 5, FAS TE block -6, HDAC3 inh 1 and Rtt109 Vps75 -27.
